Test results from ChEMBL document CHEMBL1151693, “Design, synthesis, and pharmacological evaluation of N-bicyclo-5-chloro-1H-indole-2-carboxamide derivatives as potent glycogen phosphorylase inhibitors” (Bioorg Med Chem, 2008).
Blank lines part the entries; values can stand above or below the compound they belong to.

What was measured:
[1] = biological target: T1, Glycogen phosphorylase, liver form (Homo sapiens, UniProt P06737); test: Inhibition of active form of human liver glycogen phosphorylase
T1 sequence (P06737 whole entry): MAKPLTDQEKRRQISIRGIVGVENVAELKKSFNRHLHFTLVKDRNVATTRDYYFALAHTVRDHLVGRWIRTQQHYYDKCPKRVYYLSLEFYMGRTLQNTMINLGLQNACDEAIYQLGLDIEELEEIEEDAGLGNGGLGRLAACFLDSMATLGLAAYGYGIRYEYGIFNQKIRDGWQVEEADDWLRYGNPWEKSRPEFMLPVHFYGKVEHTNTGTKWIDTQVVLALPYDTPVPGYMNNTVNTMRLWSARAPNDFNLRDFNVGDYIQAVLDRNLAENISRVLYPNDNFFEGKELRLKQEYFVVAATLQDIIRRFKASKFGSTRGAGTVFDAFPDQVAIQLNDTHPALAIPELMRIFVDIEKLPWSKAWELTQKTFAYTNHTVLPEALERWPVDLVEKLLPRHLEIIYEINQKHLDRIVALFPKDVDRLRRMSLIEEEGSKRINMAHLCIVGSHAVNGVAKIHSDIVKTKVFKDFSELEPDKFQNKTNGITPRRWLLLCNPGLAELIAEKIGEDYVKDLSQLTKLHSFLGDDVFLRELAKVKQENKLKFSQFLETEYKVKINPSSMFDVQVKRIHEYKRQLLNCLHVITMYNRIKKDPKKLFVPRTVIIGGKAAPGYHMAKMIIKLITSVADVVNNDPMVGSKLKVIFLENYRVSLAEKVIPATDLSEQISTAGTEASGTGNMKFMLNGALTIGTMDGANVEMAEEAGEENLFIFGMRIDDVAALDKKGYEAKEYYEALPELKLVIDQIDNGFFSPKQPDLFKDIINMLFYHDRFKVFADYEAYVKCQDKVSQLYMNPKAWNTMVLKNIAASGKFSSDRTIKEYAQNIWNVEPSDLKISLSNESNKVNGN

Hepatocyte = test: Inhibition of glucagon-induced glucose output in cultured rat primary hepatocytes; format: functional, cell-based
Mus musculus [2] = test: Hypoglycemic activity in db/db mouse assessed as reduction of plasma glucose at 3 mg/kg, po after 2 hrs relative to control; format: functional; design: scale not given: the % may be the effect or the level left
In short: (§1)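 Diabetic db/db mice were dosed orally. Plasma glucose was measured 2 h post-dose in drug-treated and vehicle-treated control animals. Activity is the percent decrease in plasma glucose versus the vehicle controls. Significance versus control was tested by Dunnett's test or Student's t-test.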

Mus musculus [3] = test: Hypoglycemic activity in db/db mouse assessed as reduction of plasma glucose at 10 mg/kg, po after 2 hrs relative to control; format: functional; design: scale not given: the % may be the effect or the level left; in short: as §1
[4] = AUC (0 to infinity) in Sprague-Dawley rat at 1 mg/kg, iv; format: ADME, organism-based; design: time infinity, dose 1 mg/kg, route intravenous; settings: plasma
In short: (§2)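 Pharmacokinetics were determined in male SD rats after intravenous or oral administration.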

[5] = Half life in Sprague-Dawley rat at 1 mg/kg, iv; format: ADME, organism-based; design: dose 1 mg/kg, route intravenous; settings: in vivo; in short: as §2
[6] = AUC (0 to infinity) in Sprague-Dawley rat at 3 mg/kg, po; format: ADME, organism-based; design: time infinity, dose 3 mg/kg, route oral; settings: plasma; in short: as §2
[7] = Cmax in Sprague-Dawley rat at 3 mg/kg, po; format: ADME, organism-based; design: dose 3 mg/kg, route oral; settings: in vivo; in short: as §2
[8] = Tmax in Sprague-Dawley rat at 3 mg/kg, po; format: ADME, organism-based; design: dose 3 mg/kg, route oral; settings: in vivo; in short: as §2
[9] = Oral bioavailability in Sprague-Dawley rat at 3 mg/kg; format: ADME, organism-based; settings: in vivo; in short: as §2
[10] = Total clearance in Sprague-Dawley rat at 1 mg/kg, iv; format: ADME, organism-based; design: dose 1 mg/kg, route intravenous; settings: in vivo; in short: as §2
[11] = Volume of distribution in Sprague-Dawley rat at 1 mg/kg, iv; format: ADME, organism-based; design: dose 1 mg/kg, route intravenous; settings: in vivo; in short: as §2
Mus musculus [12] = test: Hypoglycemic activity in db/db mouse assessed as reduction of plasma glucose at 30 mg/kg, po after 2 hrs relative to control; format: functional; design: scale not given: the % may be the effect or the level left; in short: as §1

- IC50 [1]: 48 nM
Structure (SMILES): O=C(Nc1ccc2c(c1F)CCC(F)(F)C2O)c1cc2cc(Cl)ccc2[nH]1 (configuration not stated)

- IC50 [1]: 36 nM
Structure (SMILES): O=C(Nc1c(F)cc2c(c1F)CCC(F)(F)C2O)c1cc2cc(Cl)ccc2[nH]1 (configuration not stated)

- IC50 [1]: 160 nM
Structure (SMILES): O=C(Nc1c(F)cc2c(c1F)CCC(F)(F)[C@H]2O)c1cc2cc(Cl)ccc2[nH]1

- IC50 [1]: 20 nM
- AUC(0-inf) [4]: 930 ng·h/mL
- half-life [5]: 12 h
- AUC(0-inf) [6]: 2780 ng·h/mL
- Cmax [7]: 785 ng/mL
- Tmax [8]: 0.5 h
- bioavailability [9]: 100%
- clearance [10]: 17.9 mL/min/kg
- Vd [11]: 18.1 L/kg
Structure (SMILES): O=C(Nc1c(F)cc2c(c1F)CCC(F)(F)[C@@H]2O)c1cc2cc(Cl)ccc2[nH]1
- IC50 (Hepatocyte): 690 nM
- Activity (Mus musculus [2]): 14%
- Activity (Mus musculus [3]): 26%

- IC50 [1]: > 10000 nM
Structure (SMILES): CC1(C)CCc2cc(NC(=O)c3cc4cc(Cl)ccc4[nH]3)ccc2C1O (configuration not stated)

Structure (SMILES): O=C(N[C@@H](Cc1ccc(F)cc1)C(=O)N1CCC(O)CC1)c1cc2cc(Cl)ccc2[nH]1
- Activity (Mus musculus [12]): 24%
